{
  "source": "paper PMC11612064",
  "about": "(EJNMMI Radiopharmacy and Chemistry, 2024)",
  "key": {"ACE2": {"target": "ACE2 (Homo sapiens, UniProt Q9BYF1)", "sequence (Q9BYF1 18-805)": "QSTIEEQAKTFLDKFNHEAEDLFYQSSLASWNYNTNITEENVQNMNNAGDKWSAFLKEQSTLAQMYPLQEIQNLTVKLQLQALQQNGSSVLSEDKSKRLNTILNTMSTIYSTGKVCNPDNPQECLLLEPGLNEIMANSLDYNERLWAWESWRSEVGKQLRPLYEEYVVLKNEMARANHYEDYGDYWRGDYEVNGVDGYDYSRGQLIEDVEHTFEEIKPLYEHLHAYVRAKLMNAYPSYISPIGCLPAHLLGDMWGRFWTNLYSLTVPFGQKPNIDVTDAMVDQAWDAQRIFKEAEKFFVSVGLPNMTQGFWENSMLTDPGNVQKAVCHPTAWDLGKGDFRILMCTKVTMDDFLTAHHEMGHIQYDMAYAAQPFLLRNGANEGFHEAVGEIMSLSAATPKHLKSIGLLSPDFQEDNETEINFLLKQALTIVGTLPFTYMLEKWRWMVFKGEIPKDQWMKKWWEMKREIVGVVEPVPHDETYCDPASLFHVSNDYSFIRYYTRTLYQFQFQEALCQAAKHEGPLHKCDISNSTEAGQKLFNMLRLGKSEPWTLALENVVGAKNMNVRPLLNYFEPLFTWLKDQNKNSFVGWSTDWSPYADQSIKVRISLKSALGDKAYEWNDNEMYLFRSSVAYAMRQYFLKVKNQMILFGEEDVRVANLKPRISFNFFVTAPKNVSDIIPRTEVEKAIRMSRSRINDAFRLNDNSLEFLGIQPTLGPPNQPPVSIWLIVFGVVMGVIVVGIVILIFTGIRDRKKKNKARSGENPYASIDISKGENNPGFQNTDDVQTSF", "assay": "In vivo biodistribution studies", "parameters": "species or system humanized ACE2 mice", "details": "30 min after injection, i.v. tail vein 3.7 MBq/kg, mean ± SD, n = 3", "procedure,_shortened": "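Male humanized ACE2 knock-in mice (C57BL/6 background, 6 weeks old) under 1.5% isoflurane, kept warm, received the ¹⁸F-labelled test compound by lateral tail vein and were killed by cervical dislocation 30 min later. Organs were weighed and gamma-counted, decay-corrected to euthanasia, and reported as %ID/g. Anti-ACE2 IHC AOD (integrated optical density/area) was linearly regressed against %ID/g.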"}, "human ACE2": {"system": "human ACE2", "details": "ref Wang et al. [2024], Joshi et al. [2016]; cited from earlier work"}, "human testicular ACE": {"system": "human testicular ACE", "details": "ref Wang et al. [2024], Joshi et al. [2016]; cited from earlier work"}, "[1]": {"target": "bovine carboxypeptidase A", "details": "ref Wang et al. [2024], Joshi et al. [2016]; cited from earlier work"}},
  "data": [
    {"smiles": "CC(C)C[C@H](N[C@@H](Cc1cncn1Cc1cc([18F])cc(Cl)c1)C(=O)O)C(=O)O", "note": "[^18F-MLN-4760]", "values": [
      {"measurement": "Tissue uptake, Belly fat", "setting": "ACE2", "value": "0.48 ± 0.45", "unit": "%ID/g"},
      {"measurement": "Tissue uptake, Cerebellum", "setting": "ACE2", "value": "0.40 ± 0.22", "unit": "%ID/g"},
      {"measurement": "Tissue uptake, Cerebrum", "setting": "ACE2", "value": "3.18 ± 4.31", "unit": "%ID/g"},
      {"measurement": "Tissue uptake, Eyeball", "setting": "ACE2", "value": "2.84 ± 0.74", "unit": "%ID/g"},
      {"measurement": "Tissue uptake, Heart", "setting": "ACE2", "value": "3.26 ± 0.28", "unit": "%ID/g"},
      {"measurement": "Tissue uptake, Kidneys", "setting": "ACE2", "value": "4.73 ± 0.58", "unit": "%ID/g"},
      {"measurement": "Tissue uptake, Large intestine", "setting": "ACE2", "value": "3.34 ± 1.88", "unit": "%ID/g"},
      {"measurement": "Tissue uptake, Liver", "setting": "ACE2", "value": "2.31 ± 0.77", "unit": "%ID/g"},
      {"measurement": "Tissue uptake, Lung", "setting": "ACE2", "value": "2.49 ± 1.09", "unit": "%ID/g"},
      {"measurement": "Tissue uptake, Medulla", "setting": "ACE2", "value": "1.83 ± 0.27", "unit": "%ID/g"},
      {"measurement": "Tissue uptake, Muscle", "setting": "ACE2", "value": "2.27 ± 0.75", "unit": "%ID/g"},
      {"measurement": "Tissue uptake, Oesophagus", "setting": "ACE2", "value": "11.32 ± 4.13", "unit": "%ID/g"},
      {"measurement": "Tissue uptake, Parotid", "setting": "ACE2", "value": "1.93 ± 0.79", "unit": "%ID/g"},
      {"measurement": "Tissue uptake, Shoulder fat", "setting": "ACE2", "value": "2.84 ± 1.56", "unit": "%ID/g"},
      {"measurement": "Tissue uptake, Small intestine", "setting": "ACE2", "value": "2.74 ± 0.90", "unit": "%ID/g"},
      {"measurement": "Tissue uptake, Spleen", "setting": "ACE2", "value": "1.58 ± 2.11", "unit": "%ID/g"},
      {"measurement": "Tissue uptake, Stomach", "setting": "ACE2", "value": "3.34 ± 2.71", "unit": "%ID/g"},
      {"measurement": "Tissue uptake, Testicles", "setting": "ACE2", "value": "2.91 ± 1.95", "unit": "%ID/g"}
    ]},
    {"smiles": "CC(C)C[C@H](N[C@@H](Cc1cncn1Cc1cc(Cl)cc(Cl)c1)C(=O)O)C(=O)O", "note": "[MLN-4760]", "values": [
      {"measurement": "IC50", "setting": "human ACE2", "value": 0.00044, "unit": "µM"},
      {"measurement": "IC50", "setting": "human testicular ACE", "value": "> 100", "unit": "µM"},
      {"measurement": "IC50", "setting": "[1]", "value": 27, "unit": "µM"}
    ]}
  ]
}
